Results reported in ChEMBL document CHEMBL1821629, “Nigerapyrones A-H, α-pyrone derivatives from the marine mangrove-derived endophytic fungus Aspergillus niger MA-132” (J Nat Prod, 2011).
Activity calls are given as the source filed them. The calls are words filed in the database; no cut-off is given here.

Key:
Coniella diplodiella = test: Antimicrobial activity against Coniella diplodiella by disc diffusion method; type: functional
Outline: (§1)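 Disk diffusion assay run against a panel of two bacteria (Staphylococcus aureus, Escherichia coli) and four plant-pathogenic fungi (Alternaria brassicae, Fusarium oxysporum, Coniella diplodiella, Physalospora piricola). The positive control was chloramphenicol for the bacterial strains and amphotericin B for the fungal strains.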

Escherichia coli = test: Antimicrobial activity against Escherichia coli by disc diffusion method; type: functional, organism-based; outline: as §1
[1] = tested on: Botryosphaeria berengeriana; test: Antimicrobial activity against Physalospora pyricola by disc diffusion method; type: functional, organism-based; outline: as §1
Fusarium oxysporum = test: Antimicrobial activity against Fusarium oxysporum by disc diffusion method; type: functional, organism-based; outline: as §1
Alternaria brassicae = test: Antimicrobial activity against Alternaria brassicae by disc diffusion method; type: functional; outline: as §1
Staphylococcus aureus = test: Antimicrobial activity against Staphylococcus aureus by disc diffusion method; type: functional, organism-based; outline: as §1
A549 = test: Cytotoxicity against human A549 cells; type: functional, cell-based
MCF7 = test: Cytotoxicity against human MCF7 cells; type: functional, cell-based
HepG2 = test: Cytotoxicity against human HepG2 cells; type: functional, cell-based
NCI-H460 = test: Cytotoxicity against human NCI-H460 cells; type: functional, cell-based
MDA-MB-231 = test: Cytotoxicity against human MDA-MB-231 cells; type: functional, cell-based
DU-145 = test: Cytotoxicity against human DU145 cells; type: functional, cell-based
SW1990 = test: Cytotoxicity against human SW1990 cells; type: functional, cell-based

SMILES	inhibition (Coniella diplodiella)	inhibition (Escherichia coli)	inhibition [1]	inhibition (Fusarium oxysporum)	inhibition (Alternaria brassicae)	inhibition (Staphylococcus aureus)	IC50 (A549) [µM]	IC50 (MCF7) [µM]	IC50 (HepG2) [µM]	IC50 (NCI-H460) [µM]	IC50 (MDA-MB-231) [µM]	IC50 (DU-145) [µM]	IC50 (SW1990) [µM]
COc1cc(-c2cc(C)cc(C)c2-c2ccccc2)oc(=O)c1	Active	Active	Active	Active	Active	Active	–	–	–	–	–	–	–
COc1cc(/C=C/C(C)=C/C(C)=C/c2ccccc2)oc(=O)c1	Active	Active	Active	Active	Active	Active	–	–	–	–	–	–	–
COc1cc(/C=C/C(C)=C/C(C)=C\c2ccccc2)oc(=O)c1	Active	Active	Active	Active	Active	Active	–	–	–	–	–	–	–
COc1cc(/C=C/C(C)=C/C(C)=O)oc(=O)c1	Active	Active	Active	Active	Active	Active	–	–	–	–	–	–	–
COc1cc(/C=C/C(C)=C\C(C)=C\c2ccccc2)oc(=O)c1	Active	Active	Active	Active	Active	Active	–	–	–	–	–	–	–
COc1cc(\C=C/C(C)=C/C(C)=C/c2ccccc2)oc(=O)c1	Active	Active	Active	Active	Active	Active	–	–	–	–	–	–	–
COc1cc(/C=C/C(C)=C/C(C)=C/c2ccccc2)oc(=O)c1C [ASNIPYRONE A]	Active	Active	Active	Active	Active	Active	62	–	–	–	–	–	–
O=c1[nH]cc(F)c(=O)[nH]1 [FLUOROURACIL]	–	–	–	–	–	–	52	31	109	8.5	59	3.3	–
COc1cc(-c2cc(C)cc(C)c2-c2ccccc2)oc(=O)c1C [NIGERAPYRONE B]	Active	Active	Active	Active	Active	Active	–	–	62	–	–	–	–
COc1cc(/C=C/C(C)=C/C(C)=O)oc(=O)c1C [NIGERAPYRONE D]	Active	Active	Active	Active	Active	Active	81	121	81	–	–	–	–
COc1cc(/C=C/C(C)=O)oc(=O)c1C [NIGERAPYRONE E]	Active	Active	Active	Active	Active	Active	43	105	86	43	48	86	38
